From PubChem
STAT1 inh: STAT1 signaling inhibition; NIH 3T3 STAT1-luciferase reporter, IFN-gamma, luminescence; inhibition, % at 5.5 µM; hit rate 0.35% among 200,000; AID 920;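 active = inhibition above a set limit, the mean inhibition across all tested compounds plus 3 SD, cut at about 34% in these data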;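 note: 0% = IFN-gamma with DMSO and 100% = IFN-gamma with 300 µM nifuroxazide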
STAT1 activator: increases IFN-gamma driven STAT1 reporter signal; NIH 3T3 STAT1-luciferase reporter, luminescence; 100% = IFN-gamma alone, no compound; hit rate 2.6% among 200,000; activation (% of control), % at 5.5 µM;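 active = activation above the screen-wide mean activation plus 3 SD, cut at about 130% in these data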;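 note: raw ratio to IFN-gamma control signal so 100% means no change and 0% no light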
STAT3 activator: increases IL-6 driven STAT3 reporter signal; U3A cells, IL-6 STAT3-luciferase reporter, luminescence; 100% = signal with IL-6 EC80 alone; activation (% of control), % at 5.6 µM; hit rate 0.91% among 190,000;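 active = activation above the screen-wide mean of compound activation plus 3 SD, cut at about 130% in these data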;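 note: 0% = background luminescence of wells with medium and substrate only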
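Material: STAT3-luciferase reporter U3A cells. Controls: IL-6-treated wells, 100% activation. Read-out: % activation versus median of IL-6-stimulated wells. Probe or stimulus: IL-6 stimulus at 33 ng/mL final. Timing: compound 1 h, then IL-6 6 h at 37 °C. Signal: reporter luminescence signal.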
APP 5'UTR act: activates APP 5'UTR luciferase reporter; hit rate 1% among 190,000; SH-SY5Y APP 5'UTR luciferase reporter, luminescence; zero percent = DMSO vehicle wells; AID 1276; activation, % at 2 µM;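 active = activation above a set limit, based on mean plus 3 SD of controls, cut at about 140% in these data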
STAT3 inh-1: STAT3 signaling inhibition; U3A cells, IL-6 STAT3-luciferase reporter, luminescence; host cell line lacks STAT1; inhibition, % at 5.5 µM; hit rate 0.89% among 190,000;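 active = inhibition above the mean inhibition across all screened compounds plus 3 SD, cut at about 44% in these data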;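 note: 0% = DMSO only wells and 100% = 100 µM nifuroxazide control wells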
NF-kB expr up: compounds increasing NF-kB expression in human neuronal cells; NF-kB reporter expression; active compounds read high; fold change at 12.5 µM; hit rate 1.6% among 190,000; AID 1239; in the data active = fold change above about 3.3
STAT3 inh-2: confirmation of STAT3 signaling inhibitors; shares compounds with STAT3 inh-1; U3A cells, IL-6 STAT3 luciferase reporter, luminescence; cell line lacks STAT1; inhibition, % at 5.7 µM; hit rate 45% among 1,200; AID 1265;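 active = inhibition above the hit cutoff computed for the primary STAT3 screen, cut at about 44% in these data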;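 note: 0% = IL-6 plus DMSO and 100% = IL-6 plus nifuroxazide control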
NFkB inh STAT3ct: counter-screen for STAT3 inhibitors: NF-kappaB inhibition | shares compounds with STAT3 inh-1 | HEK293T NF-kB luciferase reporter, TNF-alpha induced | inhibition, % at 5.7 µM | hit rate 36% among 1,200;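 active = inhibition above the mean of solvent-only control wells plus 3 SD, cutoff set per campaign, cut at about 13% in these data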;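 note: 0% = TNF-alpha with DMSO and 100% = TNF-alpha with MG high control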
STAT1 inh STAT3c: STAT1 inhibition in STAT3 inhibitor counter-screen. NIH 3T3 STAT1-luciferase reporter, IFN-gamma induced, luminescence. shares compounds with STAT3 inh-1. inhibition, % at 5.7 µM. AID 1317. hit rate 27% among 1,200;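 active = inhibition above the mean plus 3 SD of solvent-only control wells, limit set per screening run, cut at about 16% in these data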;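 note: 0% = DMSO with IFN-gamma and 100% = nifuroxazide control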
Numbers without * were called inactive; . = no result given. Rows were chosen to be rich in hits. Some 4.9% of all compounds tested hit in one or more screens of this group.

SMILES	STAT1 inh	STAT1 activator	STAT3 activator	APP 5'UTR act	STAT3 inh-1	NF-kB expr up	STAT3 inh-2	NFkB inh STAT3ct	STAT1 inh STAT3c
Nc1ccc2oc(-c3ccccc3Cl)cc(=O)c2c1O	-25	122	92	45	6	6.5*	.	.	.
O=C(NC1CC1)c1ccc(-n2cccc2)cc1	-17	114	87	13	21	1.1	.	.	.
C1CCN=C(Nc2nc3c(s2)CCCC3)CC1	-34	131*	100	30	4	1.8	.	.	.
O=C(/C=C/Nc1ccccc1F)c1cccs1	0	100	48	175*	61*	7.2*	2	16*	-46
Cc1ccc(SCc2cn3c(C)csc3n2)cc1	-28	126	55	199*	54*	5.7*	22	-21	-70
Cc1cccc(NC(=O)C(=O)NCCCc2ccccc2)c1	-22	119	107	30	-5	2.3	.	.	.
O=C(CSc1nnc(NC(=O)c2ccc3c(c2)OCO3)s1)NCc1ccco1	23	77	58	83	53*	1.4	22	3	-18
COc1cccc(-c2nnc(-c3ccc(C)o3)o2)c1	-9	120	56	164*	55*	4.2*	32	-9	-67
Cc1ccn2cc(-c3ccc4c(c3)NC(=O)CO4)nc2c1	-18	114	66	120	46*	1.1	19	-25	-76
CC(=O)Nc1ccc2c(c1)ncn2C	7	98	104	15	-3	1.4	.	.	.
COc1ccc(-[n+]2c(C)cc(/C=C3\Sc4ccccc4N3C)cc2C)cc1	28	74	28	-83	85*	5.4*	85*	56*	2
CCCOc1cccc(C(=O)Nc2ccc(Br)cc2F)c1	-39	136*	108	128	-8	2.5	.	.	.
CCO[C@H]1OC(C(=O)Nc2ccccc2)=C[C@@H](C)[C@@H]1CCCO	2	99	.	-2	.	0.74	.	.	.
CCOC(=O)N1CCN(C(=S)Nc2cc(S(=O)(=O)N3CCOCC3)ccc2Cl)CC1	10	91	96	-4	7	1.2	.	.	.
O=C(NC1CCS(=O)(=O)C1)c1cc(-c2ccccc2)nc2ccccc12 (stereo not drawn)	3	97	102	3	0	0.98	.	.	.
CC(Oc1ccc(Cl)cc1)C(=O)NNC(=S)NC(=O)c1ccco1 (stereo not drawn)	2	98	108	-2	-12	0.6	.	.	.
Cc1csc(NC(=O)c2cc3c(s2)CCCC3)n1	24	78	27	165*	86*	2.4	55*	-1	-62
O=C1C=CC(=O)N1c1ccc(OC(F)F)cc1	4	98	97	-56	2	1.5	.	.	.
Cc1cc(C(=O)CSc2nnc(-c3cccs3)o2)c(C)n1-c1ccccc1	24	78	64	-2	47*	0.48	19	17*	-18
COc1cc([N+](=O)[O-])ccc1NC(=O)CN1CCOCC1	3	95	100	16	4	1	.	.	.
COc1ccc(-c2noc(CCCC(=O)O)n2)cc1	33	70	56	-56	57*	0.59	45*	30*	11
COc1ccc(NS(=O)(=O)c2ccc(NC(=O)c3ccc(CN4CCOCC4)cc3)cc2)cc1	20	81	39	-7	73*	0.84	66*	16*	14
Cc1nc2cc(Nc3ccncc3)ccc2s1	3	96	94	-2	14	1.2	.	.	.
CC(C)c1ccc(/C=C/C(=O)NC2=NCCS2)cc1	6	95	43	222*	68*	3.1	31	-23	-92
